Assay results published in ChEMBL document CHEMBL5058577, “EUbOPEN Chemogenomics Library 2 (Multiplex)” (2022).

Test system: HEK-293T
Assay: Multiplex assay against HEK293T
Assay type: toxicity, cell-based
Conditions: human
How it was run: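 Imaging took place on a CQ1 microscope at 37°C and 5% CO2 once compound had been added to live cells stained at seeding with Hoechst33342, BioTracker Green Microtubule Cytoskeleton Dye, MitoTracker Red and Annexin V Alexa Fluor 680. CellPathfinder machine-learning gating classed cells as Hoechst high-intensity objects or normal cells, classed normal cells as having healthy, pyknosed or fragmented nuclei, and classed pyknosed cells as mitotic or apoptotic. Tubulin, mitochondrial-mass and membrane-permeability phenotypes are per cents of the healthy-nucleus cells.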

[1] = 12 h, 1 µM, compound concentration 1 uM, replicate 1
[2] = 12 h, 1 µM, compound concentration 1 uM, replicate 2
[3] = 12 h, 10 µM, compound concentration 10 uM, replicate 1
[4] = 12 h, 10 µM, compound concentration 10 uM, replicate 2
[5] = 24 h, 1 µM, compound concentration 1 uM, replicate 1
[6] = 24 h, 1 µM, compound concentration 1 uM, replicate 2
[7] = 24 h, 10 µM, compound concentration 10 uM, replicate 1
[8] = 24 h, 10 µM, compound concentration 10 uM, replicate 2
[9] = 48 h, 1 µM, compound concentration 1 uM, replicate 1
[10] = 48 h, 1 µM, compound concentration 1 uM, replicate 2
[11] = 48 h, 10 µM, compound concentration 10 uM, replicate 1
[12] = 48 h, 10 µM, compound concentration 10 uM, replicate 2

COc1cc(OC2CCN(C(C)=O)CC2)ccc1C(=O)N1CCC(N2C(=O)OCc3ccccc32)CC1
Population Apoptotic (%) [1]: 28% | Population Fragmented Nuclei (%) [1]: 5% | Population Healthy Nuclei (%) [1]: 83% | Population Hoechst High Intensity Objects (%) [1]: 7% | Population Membrane Permeable-Phenotype (%) [1]: 0% | Population Mitochondria Different-Phenotype (%) [1]: 37% | Population Mitotic Cells (%) [1]: 71% | Population Normal (%) [1]: 92% | Population Pyknosed Nuclei (%) [1]: 11% | Population Tubulin-Different-Phenotype (%) [1]: 26% | Total Cell Count [1]: 477 | Population Apoptotic (%) [2]: 48% | Population Healthy Nuclei (%) [2]: 76% | Population Mitochondria Different-Phenotype (%) [2]: 59% | Population Mitotic Cells (%) [2]: 51% | Population Pyknosed Nuclei (%) [2]: 18% | Population Tubulin-Different-Phenotype (%) [2]: 21% | Total Cell Count [2]: 381 | Population Apoptotic (%) [3]: 40% | Population Fragmented Nuclei (%) [3]: 9% | Population Healthy Nuclei (%) [3]: 77% | Population Hoechst High Intensity Objects (%) [3]: 8% | Population Membrane Permeable-Phenotype (%) [3]: 0% | Population Mitochondria Different-Phenotype (%) [3]: 57% | Population Mitotic Cells (%) [3]: 60% | Population Normal (%) [3]: 91% | Population Pyknosed Nuclei (%) [3]: 13% | Population Tubulin-Different-Phenotype (%) [3]: 47% | Total Cell Count [3]: 436 | Population Apoptotic (%) [4]: 67% | Population Fragmented Nuclei (%) [4]: 4% | Population Healthy Nuclei (%) [4]: 80% | Population Hoechst High Intensity Objects (%) [4]: 6% | Population Mitochondria Different-Phenotype (%) [4]: 77% | Population Mitotic Cells (%) [4]: 32% | Population Normal (%) [4]: 93% | Population Pyknosed Nuclei (%) [4]: 14% | Population Tubulin-Different-Phenotype (%) [4]: 40% | Total Cell Count [4]: 316 | Population Apoptotic (%) [5]: 28% | Population Fragmented Nuclei (%) [5]: 9% | Population Healthy Nuclei (%) [5]: 78% | Population Hoechst High Intensity Objects (%) [5]: 4% | Population Membrane Permeable-Phenotype (%) [5]: 2% | Population Mitochondria Different-Phenotype (%) [5]: 25% | Population Mitotic Cells (%) [5]: 71% | Population Normal (%) [5]: 95% | Population Pyknosed Nuclei (%) [5]: 11% | Population Tubulin-Different-Phenotype (%) [5]: 17% | Total Cell Count [5]: 598 | Population Apoptotic (%) [6]: 48% | Population Fragmented Nuclei (%) [6]: 7% | Population Healthy Nuclei (%) [6]: 80% | Population Hoechst High Intensity Objects (%) [6]: 6% | Population Membrane Permeable-Phenotype (%) [6]: 0% | Population Mitochondria Different-Phenotype (%) [6]: 40% | Population Mitotic Cells (%) [6]: 51% | Population Normal (%) [6]: 93% | Population Pyknosed Nuclei (%) [6]: 12% | Population Tubulin-Different-Phenotype (%) [6]: 15% | Total Cell Count [6]: 491 | Population Apoptotic (%) [7]: 31% | Population Fragmented Nuclei (%) [7]: 8% | Population Healthy Nuclei (%) [7]: 78% | Population Hoechst High Intensity Objects (%) [7]: 3% | Population Membrane Permeable-Phenotype (%) [7]: 0% | Population Mitochondria Different-Phenotype (%) [7]: 44% | Population Mitotic Cells (%) [7]: 68% | Population Normal (%) [7]: 96% | Population Pyknosed Nuclei (%) [7]: 13% | Population Tubulin-Different-Phenotype (%) [7]: 36% | Total Cell Count [7]: 523 | Population Apoptotic (%) [8]: 49% | Population Fragmented Nuclei (%) [8]: 7% | Population Hoechst High Intensity Objects (%) [8]: 4% | Population Mitochondria Different-Phenotype (%) [8]: 58% | Population Mitotic Cells (%) [8]: 50% | Population Normal (%) [8]: 95% | Population Pyknosed Nuclei (%) [8]: 14% | Population Tubulin-Different-Phenotype (%) [8]: 29% | Total Cell Count [8]: 393 | Population Apoptotic (%) [9]: 20% | Population Fragmented Nuclei (%) [9]: 13% | Population Healthy Nuclei (%) [9]: 78% | Population Hoechst High Intensity Objects (%) [9]: 3% | Population Membrane Permeable-Phenotype (%) [9]: 1% | Population Mitochondria Different-Phenotype (%) [9]: 19% | Population Mitotic Cells (%) [9]: 79% | Population Normal (%) [9]: 96% | Population Pyknosed Nuclei (%) [9]: 8% | Population Tubulin-Different-Phenotype (%) [9]: 13% | Total Cell Count [9]: 902 | Population Apoptotic (%) [10]: 33% | Population Fragmented Nuclei (%) [10]: 11% | Population Healthy Nuclei (%) [10]: 80% | Population Hoechst High Intensity Objects (%) [10]: 2% | Population Mitochondria Different-Phenotype (%) [10]: 23% | Population Mitotic Cells (%) [10]: 66% | Population Normal (%) [10]: 97% | Population Pyknosed Nuclei (%) [10]: 7% | Population Tubulin-Different-Phenotype (%) [10]: 12% | Total Cell Count [10]: 655 | Population Apoptotic (%) [11]: 36% | Population Fragmented Nuclei (%) [11]: 13% | Population Healthy Nuclei (%) [11]: 78% | Population Hoechst High Intensity Objects (%) [11]: 4% | Population Membrane Permeable-Phenotype (%) [11]: 0% | Population Mitochondria Different-Phenotype (%) [11]: 30% | Population Mitotic Cells (%) [11]: 63% | Population Normal (%) [11]: 95% | Population Pyknosed Nuclei (%) [11]: 8% | Population Tubulin-Different-Phenotype (%) [11]: 21% | Total Cell Count [11]: 813 | Population Fragmented Nuclei (%) [12]: 12% | Population Healthy Nuclei (%) [12]: 80% | Population Hoechst High Intensity Objects (%) [12]: 3% | Population Mitochondria Different-Phenotype (%) [12]: 39% | Population Normal (%) [12]: 96% | Population Pyknosed Nuclei (%) [12]: 7% | Population Tubulin-Different-Phenotype (%) [12]: 16% | Total Cell Count [12]: 625
